In ChEMBL document CHEMBL1770118, “A new class of β-carboline alkaloid-peptide conjugates with therapeutic efficacy in acute limb ischemia/reperfusion injury” (Eur J Med Chem, 2011):
The source made the active and inactive calls. The calls are words filed in the database; no cut-off is given here. *1 amine or outer side, *2 acyl side, *3 side chain or, on linkers, in order; H or OH if unused. Where a SMILES comes first, the peptide text is derived from it. [ ]: non-standard residue; d: D form. X2 = COc1cc([C@@H]2c3[nH]c4ccccc4c3C[C@@H](C(=O)[*:2])N2[*:1])ccc1O; X3 = COc1ccc([C@@H]2c3[nH]c4ccccc4c3C[C@@H](C(=O)[*:2])N2[*:1])cc1; X1 = O=C([C@@H]1Cc2c([nH]c3ccccc23)[C@@H](c2ccccc2O)N1[*:1])[*:2]

Experiments:
[1] = tested on: Rattus norvegicus; experiment: Antithrombotic activity in Wistar rat assessed as reduction of dry thrombus weight at 10 umol/kg; format: functional, organism-based
[2] = tested on: PC-12; experiment: Antioxidant activity in rat PC12 cells assessed as protection against hydroxyl radical-induced reduction of cell viability pretreated 1 he before […] incubated for 1 hr followed by washout measured after 14 hrs by MTT assay; format: functional, cell-based
Outline: (§1)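 PC12 cells were grown in DMEM with 10% heat-inactivated horse serum and 5% FBS, then seeded at 20,000/well on poly-lysine. After 24 h, cells were pretreated with compound at five concentrations for 1 h. Damage was 1 h with: NO, 2 mM sodium nitroprusside; H₂O₂, 1 mM; ·OH, H₂O₂/Fe(II). Medium was replaced, and MTT survival was read after 14 h. EC50 was derived.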

[3] = tested on: PC-12; experiment: Antioxidant activity in rat PC12 cells assessed as protection against hydrogen peroxide-induced reduction of cell viability pretreated 1 he before […] incubated for 1 hr followed by washout measured after 14 hrs by MTT assay; format: functional, cell-based; outline: as §1
[4] = tested on: PC-12; experiment: Antioxidant activity in rat PC12 cells assessed as protection against nitric oxide-induced reduction of cell viability pretreated 1 he before nitric oxide challenge incubated for 1 hr followed by washout measured after 14 hrs by MTT assay; format: functional, cell-based; outline: as §1

Row | SMILES | Activity [1] | EC50 [2] | EC50 [3] | EC50 [4]
1 | COc1ccc([C@H]2N[C@H](C(=O)NCC(=O)N[C@@H](CCCNC(=N)N)C(=O)N3CCC[C@H]3C(=O)N[C@@H](C)C(=O)N[C@@H](CCCCN)C(=O)O)Cc3c2[nH]c2ccccc32)cc1 (H-[X3]GRPAK-OH) | Active |  |  | 
2 | COc1cc([C@H]2N[C@H](C(=O)N[C@@H](C)C(=O)N[C@@H](CCCNC(=N)N)C(=O)N3CCC[C@H]3C(=O)N[C@@H](C)C(=O)N[C@@H](CCCCN)C(=O)O)Cc3c2[nH]c2ccccc32)ccc1O (H-[X2]ARPAK-OH) | Active |  |  | 
3 | O=C(O)[C@@H]1Cc2c([nH]c3ccccc23)[C@@H](c2ccccc2O)N1 |  | 72 µM | 38 µM | 77 µM
4 | C[C@H](NC(=O)[C@@H]1CCCN1C(=O)[C@H](CCCN=C(N)N)NC(=O)CN)C(=O)N[C@@H](CCCCN)C(=O)O (H-GRPAK-OH) | Active |  |  | 
5 | COc1ccc([C@H]2N[C@H](C(=O)O)Cc3c2[nH]c2ccccc32)cc1 |  | 72 µM | 38 µM | 77 µM
6 | COc1ccc([C@H]2N[C@H](C(=O)N[C@@H](C)C(=O)N[C@@H](CCCNC(=N)N)C(=O)N3CCC[C@H]3C(=O)N[C@@H](C)C(=O)N[C@@H](CCCCN)C(=O)O)Cc3c2[nH]c2ccccc32)cc1 (H-[X3]ARPAK-OH) | Active |  |  | 
7 | C[C@H](NC(=O)[C@@H]1CCCN1C(=O)[C@H](CCCNC(=N)N)NC(=O)CNC(=O)[C@@H]1Cc2c([nH]c3ccccc23)[C@@H](c2ccccc2O)N1)C(=O)N[C@@H](CCCCN)C(=O)O (H-[X1]GRPAK-OH) | Active |  |  | 
8 | COc1cc([C@H]2N[C@H](C(=O)O)Cc3c2[nH]c2ccccc32)ccc1O |  | 72 µM | 38 µM | 77 µM
9 | C[C@H](NC(=O)[C@@H]1Cc2c([nH]c3ccccc23)[C@@H](c2ccccc2O)N1)C(=O)N[C@@H](CCCNC(=N)N)C(=O)N1CCC[C@H]1C(=O)N[C@@H](C)C(=O)N[C@@H](CCCCN)C(=O)O (H-[X1]ARPAK-OH) | Active |  |  | 
10 | COc1cc([C@H]2N[C@H](C(=O)NCC(=O)N[C@@H](CCCNC(=N)N)C(=O)N3CCC[C@H]3C(=O)N[C@@H](C)C(=O)N[C@@H](CCCCN)C(=O)O)Cc3c2[nH]c2ccccc32)ccc1O (H-[X2]GRPAK-OH) | Active |  |  | 
11 | C[C@H](N)C(=O)N[C@@H](CCCN=C(N)N)C(=O)N1CCC[C@H]1C(=O)N[C@@H](C)C(=O)N[C@@H](CCCCN)C(=O)O (H-ARPAK-OH) | Active |  |  | 
